Data reported in ChEMBL document CHEMBL1773042, “Antiproliferative triterpenes from the leaves and twigs of Juglans sinensis on HSC-T6 cells” (2011).

Tests used:
[1] = Antiproliferative activity against rat HSC-T6 cells at 100 uM after 48 hrs by MTT assay; format: functional; conditions: HSC-T6, 48 h
How it was run: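 HSC-T6 (immortalized rat hepatic stellate line) kept in DMEM with 10% heat-inactivated FBS, penicillin/streptomycin, 37 °C, 5% CO2. Seeded at 5 × 10^4 cells/mL, grown 24 h, then exposed 48 h to vehicle or compound (10–100 μM, DMSO final 0.1%). MTT 2 mg/mL for 2 h, absorbance at 540 nm. Proliferation given as 100 × treated/vehicle absorbance. Mean of three independent experiments.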

[2] = Cell cycle arrest in rat HSC-T6 cells assessed as inhibition of DNA synthesis at sub-G1 phase at 25 uM after 24 hrs; format: functional, cell-based; set-up: scale not given: the % may be the effect or the level left
How it was run: (§1)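 Cells seeded at 5 × 10^5 cells/mL for 24 h, then treated at 25 μM for 24 or 48 h; controls received vehicle. Cells were harvested, washed twice in PBS pH 7.4 and fixed overnight in ice-cold 70% ethanol at 4 °C. Stained with PI/RNase buffer for 30 min at room temperature, then flow cytometry for phase distribution. Mean ± SD, three independent experiments in triplicate wells.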

[3] = Cell cycle arrest in rat HSC-T6 cells assessed as inhibition of DNA synthesis at G0/G1 phase at 25 uM after 24 hrs; format: functional, cell-based; set-up: scale not given: the % may be the effect or the level left; how it was run: as §1
[4] = Cell cycle arrest in rat HSC-T6 cells assessed as inhibition of DNA synthesis at S phase at 25 uM after 24 hrs; format: functional, cell-based; set-up: scale not given: the % may be the effect or the level left; how it was run: as §1
[5] = Cell cycle arrest in rat HSC-T6 cells assessed as inhibition of DNA synthesis at G2/M phase at 25 uM after 24 hrs; format: functional, cell-based; set-up: scale not given: the % may be the effect or the level left; how it was run: as §1
[6] = Cell cycle arrest in rat HSC-T6 cells assessed as inhibition of DNA synthesis at sub-G1 phase at 25 uM after 48 hrs; format: functional, cell-based; set-up: scale not given: the % may be the effect or the level left; how it was run: as §1
[7] = Cell cycle arrest in rat HSC-T6 cells assessed as inhibition of DNA synthesis at G0/G1 phase at 25 uM after 48 hrs; format: functional, cell-based; set-up: scale not given: the % may be the effect or the level left; how it was run: as §1
[8] = Cell cycle arrest in rat HSC-T6 cells assessed as inhibition of DNA synthesis at S phase at 25 uM after 48 hrs; format: functional, cell-based; set-up: scale not given: the % may be the effect or the level left; how it was run: as §1
[9] = Cell cycle arrest in rat HSC-T6 cells assessed as inhibition of DNA synthesis at G2/M phase at 25 uM after 48 hrs; format: functional, cell-based; set-up: scale not given: the % may be the effect or the level left; how it was run: as §1
[10] = Induction of apoptosis in rat HSC-T6 cells assessed as early apoptotic cells at 10 uM after 24 hrs using Annexin V-FITC staining by flow cytometry; format: functional
How it was run: (§2)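 After 24 h seeding at 5 × 10^5 cells/mL, HSC-T6 cells were treated at 10 or 25 μM for 24 or 48 h, then collected and washed twice with PBS. Annexin-V/PI double staining with flow cytometry separated Annexin-V+/PI− (early apoptotic), Annexin-V+/PI+ (late apoptotic) and Annexin-V−/PI+ (dead) cells, expressed as percentages. Data representative of three independent experiments.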

[11] = Induction of apoptosis in rat HSC-T6 cells assessed as late apoptotic cells at 10 uM after 24 hrs using Annexin V-FITC staining by flow cytometry; format: functional; how it was run: as §2
[12] = Induction of apoptosis in rat HSC-T6 cells assessed as dead cells at 10 uM after 24 hrs using Annexin V-FITC staining by flow cytometry; format: functional
How it was run: (§3)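 HSC-T6 cells seeded at 5 × 10^5 cells/mL in 12-well plates for 24 h, then exposed to compound at 10 or 25 μM for 24 or 48 h. Harvested, washed twice in PBS pH 7.4, stained with Annexin-V/PI and analysed by flow cytometry. Dead cells scored as Annexin-V−/PI+, given as percentage. Representative of three independent experiments.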

[13] = Induction of apoptosis in rat HSC-T6 cells assessed as early apoptotic cells at 25 uM after 24 hrs using Annexin V-FITC staining by flow cytometry; format: functional; how it was run: as §2
[14] = Induction of apoptosis in rat HSC-T6 cells assessed as late apoptotic cells at 25 uM after 24 hrs using Annexin V-FITC staining by flow cytometry; format: functional; how it was run: as §2
[15] = Induction of apoptosis in rat HSC-T6 cells assessed as dead cells at 25 uM after 24 hrs using Annexin V-FITC staining by flow cytometry; format: functional; how it was run: as §3
[16] = Induction of apoptosis in rat HSC-T6 cells assessed as viable cells at 25 uM after 24 hrs using Annexin V-FITC staining by flow cytometry; format: functional; conditions: HSC-T6, 24 h, read-out: Activity; how it was run: as §2
[17] = Induction of apoptosis in rat HSC-T6 cells assessed as early apoptotic cells at 25 uM after 48 hrs using Annexin V-FITC staining by flow cytometry; format: functional; how it was run: as §2
[18] = Induction of apoptosis in rat HSC-T6 cells assessed as late apoptotic cells at 25 uM after 48 hrs using Annexin V-FITC staining by flow cytometry; format: functional; how it was run: as §2
[19] = Induction of apoptosis in rat HSC-T6 cells assessed as dead cells at 25 uM after 48 hrs using Annexin V-FITC staining by flow cytometry; format: functional; how it was run: as §3
[20] = Induction of apoptosis in rat HSC-T6 cells assessed as viable cells at 25 uM after 48 hrs using Annexin V-FITC staining by flow cytometry; format: functional; conditions: HSC-T6, 48 h, read-out: Activity; how it was run: as §2
[21] = Induction of apoptosis in rat HSC-T6 cells assessed as early apoptotic cells at 10 uM after 48 hrs using Annexin V-FITC staining by flow cytometry; format: functional; how it was run: as §2
[22] = Induction of apoptosis in rat HSC-T6 cells assessed as late apoptotic cells at 10 uM after 48 hrs using Annexin V-FITC staining by flow cytometry; format: functional; how it was run: as §2
[23] = Induction of apoptosis in rat HSC-T6 cells assessed as dead cells at 10 uM after 48 hrs using Annexin V-FITC staining by flow cytometry; format: functional; how it was run: as §3
[24] = Induction of apoptosis in rat HSC-T6 cells assessed as viable cells at 10 uM after 48 hrs using Annexin V-FITC staining by flow cytometry; format: functional; conditions: HSC-T6, 48 h, read-out: Activity; how it was run: as §2
HSC-T6 [25] = assay: Induction of apoptosis in rat HSC-T6 cells assessed as change in cell morphology at 10 to 50 uM by phase contrast microscopy; format: functional, cell-based; conditions: TDE = time-dependent effect
HSC-T6 [26] = assay: Induction of apoptosis in rat HSC-T6 cells assessed as change in cell morphology after 24 hrs by phase contrast microscopy; format: functional, cell-based
HSC-T6 [27] = assay: Induction of apoptosis in rat HSC-T6 cells assessed as change in cell morphology after 48 hrs by phase contrast microscopy; format: functional, cell-based
[28] = Induction of apoptosis in rat HSC-T6 cells assessed as viable cells at 10 uM after 24 hrs using Annexin V-FITC staining by flow cytometry; format: functional; conditions: HSC-T6, 24 h, read-out: Activity; how it was run: as §2
[29] = Antiproliferative activity against rat HSC-T6 cells at 10 uM after 48 hrs by MTT assay; format: functional; conditions: HSC-T6, 48 h
[30] = Antiproliferative activity against rat HSC-T6 cells at 50 uM after 48 hrs by MTT assay; format: functional; conditions: HSC-T6, 48 h

| SMILES | inhibition at 100 µM [1] [%] | Activity [2] [%] | Activity [3] [%] | Activity [4] [%] | Activity [5] [%] | Activity [6] [%] | Activity [7] [%] | Activity [8] [%] | Activity [9] [%] | Activity (HSC-T6 [25]) | Activity (HSC-T6 [26]) | Activity (HSC-T6 [27]) | further results |
| --- | --- | --- | --- | --- | --- | --- | --- | --- | --- | --- | --- | --- | --- |
| C[C@H]1[C@H](C)CC[C@]2(C(=O)O)CC[C@]3(C)C(=CC[C@@H]4[C@@]5(C)C[C@@H](O)[C@H](O)C(C)(C)[C@@H]5CC[C@]43C)[C@H]12 [COROSOLIC ACID] | 15.6 | 12.4 | 44.6 | 10.6 | 20.6 | 57.7 | 14.7 | 4.3 | 6 | tde | Dose-dependent effect | Dose-dependent effect | Activity [10]: 6.23%; Activity [11]: 7.12%; Activity [12]: 3.16%; Activity [13]: 10.45%; Activity [14]: 15.24%; Activity [15]: 8.77%; viability at 25 µM [16]: 65.5%; Activity [17]: 4.41%; Activity [18]: 9.23%; Activity [19]: 31.85%; viability at 25 µM [20]: 54.5%; Activity [21]: 10.14%; Activity [22]: 17.8%; Activity [23]: 5.44%; viability at 10 µM [24]: 66.6%; viability at 10 µM [28]: 83.5% |
| CC1(C)C=C2[C@H]3CC[C@@H]4[C@@]5(C)C(=O)C[C@H](O)C(C)(C)[C@@H]5CC[C@@]4(C)[C@]3(C)CC[C@@]2(C)CC1 | 14.2 | 1.9 | 53.2 | 14 | 17.8 | 5 | 43.6 | 10.6 | 18.8 | tde | Dose-dependent effect | Dose-dependent effect | – |
| O=C(O[C@@H]1Cc2c(O)cc(O)cc2O[C@@H]1c1cc(O)c(O)c(O)c1)c1cc(O)c(O)c(O)c1 [EPIGALOCATECHIN GALLATE] | 33.4 | 1.9 | 51.9 | 12.1 | 20.1 | 4.5 | 42.3 | 8.3 | 19.6 | – | – | – | inhibition at 10 µM [29]: 83.8%; inhibition at 50 µM [30]: 41.7% |
| C[C@H]1[C@H](C)CC[C@]2(C(=O)O)CC[C@]3(C)C(=CC[C@@H]4[C@@]5(C)CC[C@H](O)C(C)(C)[C@@H]5CC[C@]43C)[C@H]12 [URSOLIC ACID] | 14.8 | 2.9 | 56.4 | 11.9 | 18.9 | 17 | 39.7 | 9.6 | 16.7 | tde | Dose-dependent effect | Dose-dependent effect | – |
| C[C@H]1[C@H](C)CC[C@]2(C(=O)O)CC[C@]3(C)C(=CC[C@@H]4[C@@]5(C)C[C@@H](O)[C@@H](O)[C@@](C)(CO)[C@@H]5CC[C@]43C)[C@H]12 | 20.6 | – | – | – | – | – | – | – | – | – | – | – | – |
| C[C@H]1[C@H](C)CC[C@]2(C(=O)O)CC[C@]3(C)C(=CC[C@@H]4[C@@]5(C)CC[C@H](O)[C@@](C)(CO)[C@@H]5CC[C@]43C)[C@H]12 | 50 | – | – | – | – | – | – | – | – | – | – | – | – |
| C=C(C)[C@@H]1CC[C@]2(C)CC[C@]3(C)[C@H](CC[C@@H]4[C@@]5(C)C[C@@H](O)[C@H](O)C(C)(C)[C@@H]5CC[C@]43C)[C@@H]12 | 11 | 1.9 | 55.9 | 13.7 | 19.3 | 5.4 | 47.2 | 11 | 18 | tde | Dose-dependent effect | Dose-dependent effect | – |
| C[C@H]1[C@H](C)CC[C@]2(C(=O)O)CC[C@]3(C)C(=CC[C@@H]4[C@@]5(C)CCC(=O)[C@@](C)(CO)[C@@H]5CC[C@]43C)[C@H]12 | 77.9 | – | – | – | – | – | – | – | – | – | – | – | – |
